Sampled rows, rich in hits. Any-hit rate of the full collection: about 5.8%.
IDH1 mut inh: inhibitors of IDH1 R132H reductase, primary screen, biochemical, plate reader, single point; inhibition, % at 10 µM; actives 0.18% (n = 70,000); AID 624101, 2012; diaphorase/resazurin fluorescence, 60 min; Isocitrate dehydrogenase [NADP] cytoplasmic (Homo sapiens), O75874; in the data active = inhibition above about 34%; inconclusive = no clear call, values can overlap the other calls; inactive = below about 11%;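 also: 0% = DMSO and 100% = no enzyme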
T cruzi growth-1: T. cruzi intracellular proliferation inhibitors, primary screen, cell-based, beta-gal Tulahuen parasites, NIH3T3 host, luminescence | T. cruzi beta-gal in NIH3T3, GalScreen luminescence, 90 h | inhibition, % at 8.34 µM | actives 5.9% (n = 77,000) | AID 624255, 2012;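 active = mean inhibition above about 93%, with at least 55% of replicates each passing it, limit read from the data, passing the limit was not always enough; inconclusive = only one of those two conditions holds; inactive = neither condition holds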
Pf Dd2 growth: P. falciparum Dd2 growth inhibitors, primary screen, SYBR Green fluorescence, single dose replicates. 72 h; hits give low values. activity change, % at 10 µM. actives 2.3% (n = 94,000); in the data active = activity change below about -80%; inconclusive = no clear call, values can overlap the other calls
GASC1 inh: inhibitors of GASC-1 (KDM4C) histone demethylase, primary screen, biochemical, single concentration HTS. Lysine-specific demethylase 4C (Homo sapiens), Q9H3R0. GST-KDM4C 2-372, H3K9me3 peptide, LANCE TR-FRET. inhibition, % at 12.5 µM. actives 0.15% (n = 96,000);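 active = mean replicate inhibition above about 25%, with at least 55% of replicates also reaching it, limit read from the data, passing the limit was not always enough; inconclusive = only one of those two conditions met; inactive = neither condition met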
Target sequence (Q9H3R0 2-372 limits assumed): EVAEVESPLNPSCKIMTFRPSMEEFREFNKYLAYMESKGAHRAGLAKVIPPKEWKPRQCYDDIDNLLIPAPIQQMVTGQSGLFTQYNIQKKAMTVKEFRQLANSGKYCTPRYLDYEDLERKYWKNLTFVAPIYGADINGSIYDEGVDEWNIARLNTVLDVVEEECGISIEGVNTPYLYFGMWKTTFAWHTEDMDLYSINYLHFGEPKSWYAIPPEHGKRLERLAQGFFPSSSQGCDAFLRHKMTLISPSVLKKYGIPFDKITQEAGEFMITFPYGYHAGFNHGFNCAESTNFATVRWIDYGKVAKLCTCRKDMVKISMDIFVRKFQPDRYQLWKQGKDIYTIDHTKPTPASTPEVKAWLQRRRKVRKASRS
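Test system – GST-tagged GASC-1 (JMJD2C) catalytic fragment, aa 2-372 · Medium – HEPES buffer, pH 7.5, plus ascorbate · Reagent – H3K9me3 peptide with Fe(II)/2OG · Compound – one test concentration per compound · Timing – 30 min reaction, 60 min detection, RT · Technique – TR-FRET with Eu antibody and ULight streptavidin, EDTA stop · Read-out basis – inhibition from TR-FRET ratio decrease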
T cruzi growth-2: T. cruzi intracellular proliferation inhibitors, confirmation, cell-based, NIH3T3 host, beta-gal parasite, luminescence, cherry-pick; shares compounds with T cruzi growth-1; T. cruzi beta-gal in NIH3T3, GalScreen luminescence, 90 h; inhibition, % at 8.35 µM; actives 72% (n = 5,600); AID 651739, 2012;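 active = mean replicate inhibition above about 95% and at least 55% of replicates individually reaching it, limit read from the data; inconclusive = only one of the two criteria is met; inactive = neither criterion is met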
T cruzi growth-3: inhibitors of intracellular T. cruzi replication, confirmation, NIH3T3 host cells, beta-gal parasites, cherry-pick, set 2 | T. cruzi beta-gal in NIH3T3, GalScreen luminescence, 90 h | actives 21% (n = 5,600) | shares compounds with T cruzi growth-1 | inhibition, % at 2.09 µM;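 active = mean inhibition above about 95%, with at least 55% of replicates also reaching it, limit read from the data; inconclusive = meets just one of the two conditions; inactive = meets neither condition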;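 also: plate controls were neutral control median for no effect and positive control median for full effect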
NIH3T3 tox: cytotoxicity in mouse NIH/3T3 fibroblasts, confirmation, cytotoxicity control for T. cruzi proliferation inhibitor project, cell-based, cherry-pick, single point | shares compounds with T cruzi growth-1 | NIH/3T3 viability, CellTiter-Glo ATP luminescence, 90 h | cytotoxicity (signal decrease), % at 8.35 µM | actives 14% (n = 5,600) | AID 651742, 2012;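 active = mean signal decrease across replicates above about 35% based on untreated-well scatter, with enough replicates individually passing, limit read from the data; inconclusive = no rule stated though some were filed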;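 also: 0% = median of neutral control wells and 100% = median of positive control wells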
NIH3T3 tox 2: NIH/3T3 fibroblast cytotoxicity, confirmation, cytotoxicity control, cell-based, cherry-pick, single point, set 2 | shares compounds with T cruzi growth-1 | NIH/3T3 viability, CellTiter-Glo ATP luminescence, 90 h | inhibition, % at 24.9 µM | actives 56% (n = 5,600);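 active = mean loss of cell viability signal at or above a set limit, and enough replicates individually reaching it; inconclusive = meets only the mean limit or only the replicate share; inactive = meets neither condition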;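 also: 0% = median of neutral control wells and 100% = median of positive control wells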
Active calls of the source: *; ? = inconclusive; . = not tested or not shown.

SMILES	IDH1 mut inh	T cruzi growth-1	Pf Dd2 growth	GASC1 inh	T cruzi growth-2	T cruzi growth-3	NIH3T3 tox	NIH3T3 tox 2
CCS(=O)(=O)N1CCCCN2[C@H](CO)[C@H](c3ccc(C#Cc4ccccn4)cc3)[C@@H]2C1	.	64	17	-1	.	.	.	.
COc1ccc(NC(=O)N(C)C[C@@H]2Oc3ccc(NC(=O)Nc4ccc5c(c4)OCO5)cc3CC(=O)N([C@@H](C)CO)C[C@@H]2C)cc1	-10	-1	13	3	.	.	.	.
CC(C)NC(=O)N[C@@H]1CC[C@@H](CC(=O)NC2Cc3ccccc3C2)O[C@H]1CO	0	7	-12	1	.	.	.	.
CCCC#Cc1ccc2c(c1)O[C@H](CN(C)C(=O)C1CCC1)[C@@H](C)CN([C@H](C)CO)S2(=O)=O	0	?	-41	2	?	42	-11	4
CC(C)CC#Cc1ccc2c(c1)O[C@@H](CN(C)C(=O)C1CCCCC1)[C@@H](C)CN([C@H](C)CO)S2(=O)=O	.	115*	-44	-1	96*	116*	2	105*
CC(C)CC#Cc1ccc2c(c1)O[C@H](CN(C)Cc1ccncc1)[C@H](C)CN([C@@H](C)CO)S2(=O)=O	4	?	-70	0	95*	88	49*	97*
C[C@@H]1CN([C@@H](C)CO)S(=O)(=O)c2ccc(C#Cc3ccccn3)cc2O[C@H]1CN(C)Cc1ccc(F)cc1	0	128*	-47	-26	97*	?	50*	39*
CCS(=O)(=O)N1CCCCN2[C@H](C1)[C@H](c1ccc(C#Cc3ccccn3)cc1)[C@@H]2CO	.	96*	-19	0	94	54	-2	1
C[C@@H]1CCCCO[C@H](CN(C)Cc2ccc3c(c2)OCO3)[C@@H](C)CN([C@@H](C)CO)C(=O)c2cc(NC(=O)NC3CCCCC3)ccc2O1	1	94	.	1	.	.	.	.
C[C@H]1CN([C@@H](C)CO)C(=O)c2cc(C#CCc3ccccc3)cnc2O[C@H]1CN(C)CC1CC1	-1	57	-57	-1	.	.	.	.
C[C@@H]1CCCCO[C@H](CN(C)C(=O)Nc2cccc3ccccc23)[C@H](C)CN([C@H](C)CO)C(=O)c2cc(NS(=O)(=O)c3ccc(Cl)cc3)ccc2O1	-1	105*	-76	-2	108*	113*	9	-1
O=C(C[C@@H]1CC[C@H]2[C@@H](COC[C@@H](O)CN2CC2CCCCC2)O1)NCC1CC1	.	9	-19	-1	.	.	.	.
Cc1ccc(S(=O)(=O)Nc2ccc3c(c2)C(=O)N([C@H](C)CO)C[C@@H](C)[C@H](CN(C)C(=O)Cc2ccccc2)OCCCC[C@@H](C)O3)cc1	-4	97*	-32	0	108*	63	1	-15
C[C@@H]1CCCCO[C@H](CN(C)C(=O)Cc2ccccc2)[C@H](C)CN([C@@H](C)CO)C(=O)c2cc(NS(=O)(=O)c3cn(C)cn3)ccc2O1	.	-19	1	8	.	.	.	.
C[C@H]1CN([C@@H](C)CO)C(=O)c2c(c3ccccc3n2C)-c2ccccc2CO[C@H]1CN(C)Cc1ccc(C(F)(F)F)cc1	.	.	?	0	.	.	.	.
C[C@H](CO)N1C[C@H](C)[C@H](CN(C)Cc2ccc(C(F)(F)F)cc2)Oc2ccc(NC(=O)Cc3cn(C)c4ccccc34)cc2C1=O	-2	101	-26	-1	.	.	.	.
O=S(=O)(Cc1ccccc1)N1CCCCN2[C@H](CO)[C@@H](c3ccc(-c4ccc(F)cc4)cc3)[C@H]2C1	.	?	8	0	103*	66	35*	105*

Compound activity deposited in PubChem BioAssay by Broad Institute.
